Results: ChEMBL document CHEMBL4715738, “In Vitro Antibacterial Activity of Curcumin-Polymyxin B Combinations against Multidrug-Resistant Bacteria Associated with Traumatic Wound Infections” (J Nat Prod, 2016)
Active and inactive are the calls of the source.

Tests used:
[1] = tested on: Escherichia coli; experiment: Synergistic antibacterial activity against Escherichia coli EC2 harboring CTX-M-15 assessed as fractional inhibitory concentration index measured after 24 hrs in presence of curcumin by checkerboard assay; type: functional
In short: (§1)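 FICI was derived from checkerboard MICs. Synergy was defined as FICI ≤ 0.5 and additive as FICI > 0.5−4.0. Where an MIC was not reached, the dilution above the maximum dose was used in the FICI calculation. Experiments were run in triplicate and reported as means.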

[2] = tested on: Staphylococcus aureus; experiment: Antibacterial activity against Staphylococcus aureus ATCC 25923 assessed as reduction in bacterial growth incubated for 24 hrs in presence of curcumin; type: functional
[3] = tested on: Pseudomonas aeruginosa; experiment: Synergistic antibacterial activity against Pseudomonas aeruginosa PAO1 assessed as fractional inhibitory concentration index measured after 24 hrs in presence of curcumin by checkerboard assay; type: functional
In short: (§2)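 FICI calculated from combination MICs; ≤0.5 taken as synergy and >0.5–4.0 as additive. Where an MIC was not reached, the dilution above the highest concentration tested was used in the calculation. Run in triplicate and reported as means.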

[4] = tested on: Streptococcus pyogenes; experiment: Synergistic antibacterial activity against Streptococcus pyogenes SPY2 assessed as fractional inhibitory concentration index measured after 24 hrs in presence of curcumin by checkerboard assay; type: functional; in short: as §2
[5] = tested on: Enterococcus faecium; experiment: Synergistic antibacterial activity against vancomycin-resistant Enterococcus faecium OEF42 assessed as fractional inhibitory concentration index measured after 24 hrs in presence of curcumin by checkerboard assay; type: functional; in short: as §1
[6] = tested on: HaCaT; experiment: Cytotoxicity against human HaCaT cells at 6.1 uM measured after 4 hrs by CyTox 96 nonradioactive assay relative to control; type: cell-based
[7] = tested on: Acinetobacter baumannii; experiment: Antibacterial activity against Acinetobacter baumannii AB14 harboring OXA-23 clone 1 assessed as reduction in bacterial growth incubated for 24 hrs in presence of curcumin; type: functional
[8] = tested on: Stenotrophomonas maltophilia; experiment: Antibacterial activity against Stenotrophomonas maltophilia SMS01 assessed as reduction in bacterial growth incubated for 24 hrs in presence of curcumin; type: functional
[9] = tested on: Pseudomonas aeruginosa; experiment: Synergistic antibacterial activity against Pseudomonas aeruginosa PA14 assessed as fractional inhibitory concentration index measured after 24 hrs in presence of curcumin by checkerboard assay; type: functional; in short: as §2
[10] = tested on: Enterococcus faecalis; experiment: Synergistic antibacterial activity against […] Enterococcus faecalis ATCC 29212 assessed as fractional inhibitory concentration index measured after 24 hrs in presence of curcumin by checkerboard assay; type: functional; in short: as §1
[11] = tested on: Staphylococcus aureus; experiment: Antibacterial activity against vancomycin-intermediate resistant Staphylococcus aureus Mu50 assessed as reduction in bacterial growth incubated for 24 hrs in presence of curcumin; type: functional
[12] = tested on: Staphylococcus aureus; experiment: Bactericidal activity against methicillin-resistant Staphylococcus aureus NCTC 12493 assessed as bacterial cell death at 0.5 fold MIC measured after 4 to 6 hrs hrs in presence of polymyxin B at MIC by time kill assay relative to control; type: functional; settings: time 4-6 hrs
In short: (§3)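 Time-kill in 10 mL Mueller-Hinton 2 broth, 37 °C with continuous agitation, 24 h. Inoculum was a 1/1000 dilution of a 16 h overnight culture, about 10^6 CFU/mL. Single agents at 1× MIC; combination at 1× MIC polymyxin B plus 0.5× MIC curcumin. Samples at 0, 2, 4, 6 and 24 h were serially diluted and plated on IsoSensitest agar for CFU/mL.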

[13] = tested on: Escherichia coli; experiment: Antibacterial activity against Escherichia coli EC204 harboring NDM-1 assessed as reduction in bacterial growth incubated for 24 hrs in presence of polymyxin B; type: functional
[14] = tested on: Enterococcus faecium; experiment: Antibacterial activity against vancomycin-resistant Enterococcus faecium OEF65 assessed as reduction in bacterial growth incubated for 24 hrs in presence of polymyxin B; type: functional
[15] = tested on: Streptococcus pyogenes; experiment: Potentiation of polymyxin B-induced antibacterial activity against Streptococcus pyogenes SPY1 assessed as fold reduction in polymyxin B MIC measured after 24 hrs in presence of polymyxin B by checkerboard assay; type: functional
[16] = tested on: Acinetobacter baumannii; experiment: Antibacterial activity against Acinetobacter baumannii AB12 harboring OXA-23 assessed as reduction in bacterial growth incubated for 24 hrs in presence of polymyxin B; type: functional
[17] = tested on: Enterococcus faecalis; experiment: Potentiation of polymyxin B-induced antibacterial activity against Enterococcus faecalis ATCC 29212 assessed as fold reduction in polymyxin B MIC measured after 24 hrs in presence of polymyxin B by checkerboard assay
[18] = tested on: Acinetobacter baumannii; experiment: Antibacterial activity against Acinetobacter baumannii AB16 harboring OXA-23 clone 2 assessed as reduction in bacterial growth incubated for 24 hrs in presence of polymyxin B; type: functional
[19] = tested on: Pseudomonas aeruginosa; experiment: Antibacterial activity against Pseudomonas aeruginosa PAO1 assessed as reduction in bacterial growth incubated for 24 hrs in presence of polymyxin B; type: functional
[20] = tested on: Pseudomonas aeruginosa; experiment: Potentiation of polymyxin B-induced antibacterial activity against Pseudomonas aeruginosa PAO1 assessed as fold reduction in polymyxin B MIC measured after 24 hrs in presence of polymyxin B by checkerboard assay; type: functional
[21] = tested on: Streptococcus pyogenes; experiment: Antibacterial activity against Streptococcus pyogenes SPY2 assessed as reduction in bacterial growth incubated for 24 hrs in presence of polymyxin B; type: functional
[22] = tested on: Escherichia coli; experiment: Potentiation of polymyxin B-induced antibacterial activity against Escherichia coli EC2 harboring CTX-M-15 assessed as fold reduction in polymyxin B MIC measured after 24 hrs […] checkerboard assay; type: functional
In short: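 Combination MICs from the checkerboard used for FICI calculation. Where no MIC was reached, the dilution above the top dose was used in the FICI. Run in triplicate; mean values reported.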

[23] = tested on: Pseudomonas aeruginosa; experiment: Antibacterial activity against Pseudomonas aeruginosa ATCC 27853 assessed as log reduction in colony forming units at 0.5 fold MIC measured after 24 hrs by time kill assay; type: functional; settings: in the assay text read “1 fold MIC” for “0.5 fold MIC”
In short: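 Time-kill in Mueller-Hinton 2 broth. Inoculum was a 1/1000 dilution of a 16 h overnight culture, about 10^6 CFU/mL, 10 mL per tube. Arms were each agent alone at ×1 MIC, or the combination at ×1 MIC plus ×0.5 MIC partner. Incubated at 37 °C with continuous agitation for 24 h. Samples taken at 0, 2, 4, 6 and 24 h, serially diluted and plated on IsoSensitest agar for CFU counts.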

[24] = tested on: Stenotrophomonas maltophilia; experiment: Potentiation of polymyxin B-induced antibacterial activity against Stenotrophomonas maltophilia NCTC 10258 assessed as fold reduction in polymyxin B MIC measured after 24 hrs in presence of polymyxin B by checkerboard assay; type: functional
[25] = tested on: Staphylococcus aureus; experiment: Antibacterial activity against methicillin-resistant Staphylococcus aureus NCTC 12493 assessed as reduction in bacterial colony formation at 0.5 fold MIC measured after 24 hrs by time kill assay; type: functional, organism-based
[26] = tested on: Pseudomonas aeruginosa; experiment: Antibacterial activity against Pseudomonas aeruginosa ATCC 27853 assessed as reduction in bacterial growth incubated for 24 hrs in presence of polymyxin B; type: functional
[27] = tested on: Stenotrophomonas maltophilia; experiment: Antibacterial activity against Stenotrophomonas maltophilia NCTC 10258 assessed as reduction in bacterial growth incubated for 24 hrs in presence of polymyxin B; type: functional
[28] = tested on: Acinetobacter baumannii; experiment: Bactericidal activity against Acinetobacter baumannii NCTC 19606 assessed as bacterial cell death at 0.5 fold MIC measured after 4 to 6 hrs in presence of polymyxin B at MIC by time kill assay relative to control; type: functional; settings: time 4-6 hrs; in short: as §3
[29] = tested on: Escherichia coli; experiment: Antibacterial activity against Escherichia coli EC2 harboring CTX-M-15 assessed as reduction in bacterial growth incubated for 24 hrs in presence of polymyxin B; type: functional
[30] = tested on: Pseudomonas aeruginosa; experiment: Antibacterial activity against Pseudomonas aeruginosa PA14 assessed as reduction in bacterial growth incubated for 24 hrs in presence of polymyxin B; type: functional

CC[C@H](C)CCCCC(=O)N[C@@H](CCN)C(=O)N[C@H](C(=O)N[C@@H](CCN)C(=O)N[C@H]1CCNC(=O)[C@H]([C@@H](C)O)NC(=O)[C@H](CCN)NC(=O)[C@H](CCN)NC(=O)[C@H](CC(C)C)NC(=O)[C@@H](Cc2ccccc2)NC(=O)[C@H](CCN)NC1=O)[C@@H](C)O.O=S(=O)(O)O
fractional inhibitory concentration index (FICI) [1]: 0.266 | MIC [2]: 6.1 µM | fractional inhibitory concentration index (FICI) [3]: 0.031 | fractional inhibitory concentration index (FICI) [4]: 0.188 | fractional inhibitory concentration index (FICI) [5]: 0.094 | Activity [6]: 2% | MIC [7]: 0.024 µM | MIC [8]: 0.024 µM | fractional inhibitory concentration index (FICI) [9]: 0.023 | fractional inhibitory concentration index (FICI) [10]: 0.251 | MIC [11]: 1.5 µM

COc1cc(/C=C/C(=O)CC(=O)/C=C/c2ccc(O)c(OC)c2)ccc1O [CURCUMIN]
Activity [12]: 100% | MIC [13]: 174 µM | MIC [14]: 43 µM | fold change (FC) [15]: 3 | MIC [16]: 87 µM | fold change (FC) [17]: 3 | MIC [18]: 22 µM | MIC [19]: 43 µM | fold change (FC) [20]: 3 | MIC [21]: 22 µM | fold change (FC) [22]: 3 | Activity [23]: 2 log10CFU/ml | fold change (FC) [24]: 3 | Activity [25]: inactive | MIC [26]: 174 µM | MIC [27]: 22 µM | Activity [28]: 100% | MIC [29]: 43 µM | MIC [30]: 22 µM
